According to ChEMBL document CHEMBL3870349, “Novel 3-methylindoline inhibitors of EZH2: Design, synthesis and SAR” (Bioorg Med Chem Lett, 2017):
In brackets after ≈: the same amount, converted by molar mass.

Columns and labels:
[1] = molecular target: Histone-lysine N-methyltransferase EZH2 (Homo sapiens, UniProt Q15910); assay: Inhibition of human wild type EZH2 using histone H3 as substrate after 1 hr in presence of 3H-SAM by filter paper detection analysis
Summary of the method: (§1)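 Each HMT complex was incubated with 3H-SAM (tritiated S-adenosyl-L-methionine) and histone H3 as substrate. An IC50 curve was generated for each compound.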

[2] = molecular target: T1, Histone-lysine N-methyltransferase EZH1 (Homo sapiens, UniProt Q92800); assay: Inhibition of human EZH1 complex using histone H3 as substrate after 1 hr in presence of 3H-SAM by filter paper detection analysis; summary of the method: as §1
T1 sequence (Q92800 whole entry): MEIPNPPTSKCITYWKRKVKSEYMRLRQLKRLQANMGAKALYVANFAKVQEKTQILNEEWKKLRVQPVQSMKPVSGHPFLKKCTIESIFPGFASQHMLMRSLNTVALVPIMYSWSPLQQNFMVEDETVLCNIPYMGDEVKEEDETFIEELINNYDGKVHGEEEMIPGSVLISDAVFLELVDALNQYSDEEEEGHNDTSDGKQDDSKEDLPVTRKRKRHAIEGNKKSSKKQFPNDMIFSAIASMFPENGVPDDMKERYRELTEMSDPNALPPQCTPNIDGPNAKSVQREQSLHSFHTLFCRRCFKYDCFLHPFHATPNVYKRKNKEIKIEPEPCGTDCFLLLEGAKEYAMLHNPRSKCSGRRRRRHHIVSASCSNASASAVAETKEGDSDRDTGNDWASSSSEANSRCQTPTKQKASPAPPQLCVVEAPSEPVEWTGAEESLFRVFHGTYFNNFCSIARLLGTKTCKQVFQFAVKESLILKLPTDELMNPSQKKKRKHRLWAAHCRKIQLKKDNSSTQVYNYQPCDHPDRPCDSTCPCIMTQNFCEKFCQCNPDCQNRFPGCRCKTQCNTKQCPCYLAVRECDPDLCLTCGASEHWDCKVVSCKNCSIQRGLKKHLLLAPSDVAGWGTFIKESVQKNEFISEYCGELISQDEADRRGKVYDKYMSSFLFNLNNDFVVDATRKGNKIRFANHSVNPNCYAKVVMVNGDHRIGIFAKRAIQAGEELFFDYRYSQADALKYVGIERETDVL

[3] = molecular target: Histone-lysine N-methyltransferase EZH2 (Homo sapiens, UniProt Q15910, Y641F); assay: Inhibition of human EZH2 Y641F mutant using histone H3 as substrate after 1 hr in presence of 3H-SAM by filter paper detection analysis; summary of the method: as §1
Histone-lysine N-methyltransferase EZH2 (Homo sapiens, UniProt Q15910, Y641F), sequence (Q15910 whole entry Y641F): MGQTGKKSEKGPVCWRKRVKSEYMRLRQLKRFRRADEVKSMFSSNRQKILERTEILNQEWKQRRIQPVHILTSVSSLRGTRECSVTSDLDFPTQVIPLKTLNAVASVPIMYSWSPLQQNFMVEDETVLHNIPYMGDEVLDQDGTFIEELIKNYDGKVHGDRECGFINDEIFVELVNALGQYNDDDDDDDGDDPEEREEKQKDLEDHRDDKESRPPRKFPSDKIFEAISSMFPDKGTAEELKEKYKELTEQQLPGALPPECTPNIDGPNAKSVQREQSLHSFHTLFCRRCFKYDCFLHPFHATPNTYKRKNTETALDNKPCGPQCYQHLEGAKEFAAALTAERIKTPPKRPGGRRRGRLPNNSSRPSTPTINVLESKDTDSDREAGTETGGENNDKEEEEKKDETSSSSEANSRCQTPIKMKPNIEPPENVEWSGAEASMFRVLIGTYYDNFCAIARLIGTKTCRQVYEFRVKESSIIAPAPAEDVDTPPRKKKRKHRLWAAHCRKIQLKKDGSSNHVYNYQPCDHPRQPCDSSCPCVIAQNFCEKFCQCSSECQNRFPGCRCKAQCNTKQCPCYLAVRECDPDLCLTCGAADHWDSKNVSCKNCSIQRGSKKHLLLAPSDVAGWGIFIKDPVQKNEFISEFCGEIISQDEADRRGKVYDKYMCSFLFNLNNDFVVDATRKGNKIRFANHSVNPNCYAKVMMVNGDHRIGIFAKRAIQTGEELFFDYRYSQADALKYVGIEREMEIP

[4] = Kinetic solubility of compound in PBS buffer at pH 7.4 after 1 hr by micro-plate nephelometric analysis; format: physicochemical; details: read-out: Kinetic_solubility
[5] = Oxidative metabolic stability in human liver microsomes assessed as amount of parent compound remaining at 1 uM after 30 mins by LC-MS/MS; format: ADME; details: read-out: Stability
[6] = Oxidative metabolic stability in mouse liver microsomes assessed as amount of parent compound remaining at 1 uM after 30 mins by LC-MS/MS; format: ADME; details: read-out: Stability

Histone-lysine N-methyltransferase EZH2 (Homo sapiens, UniProt Q15910), sequence (Q15910 whole entry): as the sequence (Q15910 whole entry Y641F) above, with F641Y counted along it

Row | IC50 [1] | IC50 [2] | IC50 [3] | SMILES | also measured
1 | 571 nM |  |  | Cc1cc(C)c(CNC(=O)c2cc(C#N)cc3c2CCN3C2CCCC2)c(=O)[nH]1 | 
2 | 237 nM |  |  | Cc1cc(C)c(CNC(=O)c2cc(-c3ccc(CN4CCOCC4)cc3)cc3c2CCN3C2CCOCC2)c(=O)[nH]1 | 
3 | 15700 nM |  |  | Cc1cc(C)c(CNC(=O)c2cc(C#N)cc3c2CCN3C2CCOCC2)c(=O)[nH]1 | 
4 | 26600 nM |  |  | Cc1cc(C)c(CNC(=O)c2cc(C#N)cc3c2CCN3C(C)C)c(=O)[nH]1 | 
5 | 88 nM | 7750 nM | 478 nM | Cc1cc(C)c(CNC(=O)c2cc(C#N)cc3c2C(C)CN3C(C)C)c(=O)[nH]1 (stereo in doubt; 27e1) | 
6 | > 100000 nM |  |  | Cc1cc(C)c(CNC(=O)c2cc(C#N)cc3c2C(C)CN3C(C)C)c(=O)[nH]1 (stereo in doubt; 27e2) | 
7 | 27 nM | 4440 nM | 185 nM | Cc1cc(C)c(CNC(=O)c2cc(C#N)cc3c2C(C)CN3C2CCCC2)c(=O)[nH]1 (stereo in doubt; 28e1) | 
8 | > 100000 nM |  |  | Cc1cc(C)c(CNC(=O)c2cc(C#N)cc3c2C(C)CN3C2CCCC2)c(=O)[nH]1 (stereo in doubt; 28e2) | 
9 | 47 nM | 2710 nM | 518 nM | Cc1cc(C)c(CNC(=O)c2cc(-c3ccc(CN4CCOCC4)cc3)cc3c2C(C)CN3C(C)C)c(=O)[nH]1 (stereo in doubt; 30e1) | 
10 | 4140 nM |  |  | Cc1cc(C)c(CNC(=O)c2cc(-c3ccc(CN4CCOCC4)cc3)cc3c2C(C)CN3C(C)C)c(=O)[nH]1 (stereo in doubt; 30e2) | 
11 | 375 nM |  |  | Cc1cc(C)c(CNC(=O)c2cc(-c3ccc(CN4CCOCC4)cc3)cc3c2C(C)CN3CC2CC2)c(=O)[nH]1 (stereo in doubt; 31e1) | 
12 | 15200 nM |  |  | Cc1cc(C)c(CNC(=O)c2cc(-c3ccc(CN4CCOCC4)cc3)cc3c2C(C)CN3CC2CC2)c(=O)[nH]1 (stereo in doubt; 31e2) | 
13 | 24 nM | 2650 nM | 902 nM | Cc1cc(C)c(CNC(=O)c2cc(-c3ccc(CN4CCOCC4)cc3)cc3c2C(C)CN3C2CCCC2)c(=O)[nH]1 (stereo in doubt; 33e1) | 
14 | 448 nM |  |  | Cc1cc(C)c(CNC(=O)c2cc(-c3ccc(CN4CCOCC4)cc3)cc3c2C(C)CN3C2CCCC2)c(=O)[nH]1 (stereo in doubt; 33e2) | 
15 | 29 nM | 3340 nM | 975 nM | Cc1cc(C)c(CNC(=O)c2cc(-c3ccc(CN4CCOCC4)cc3)cc3c2C(C)CN3C2CCOCC2)c(=O)[nH]1 (stereo in doubt; 34e1) | solubility kinetic at 1 h [4]: 75 µM (≈ 42.8 µg/mL); remaining at 0.5 h, 1 µM [5]: 62%; remaining at 0.5 h, 1 µM [6]: 58%
16 | 6980 nM |  |  | Cc1cc(C)c(CNC(=O)c2cc(-c3ccc(CN4CCOCC4)cc3)cc3c2C(C)CN3C2CCOCC2)c(=O)[nH]1 (stereo in doubt; 34e2) | 
17 | 17 nM | 1560 nM | 304 nM | Cc1cc(C)c(CNC(=O)c2cc(-c3cnc(N4CCNCC4)c4ccccc34)cc3c2C(C)CN3C2CCOCC2)c(=O)[nH]1 (stereo in doubt; 36e1) | 
18 | 540 nM |  |  | Cc1cc(C)c(CNC(=O)c2cc(-c3cnc(N4CCNCC4)c4ccccc34)cc3c2C(C)CN3C2CCOCC2)c(=O)[nH]1 (stereo in doubt; 36e2) | 
19 | 17 nM | 1870 nM | 622 nM | Cc1cc(C)c(CNC(=O)c2cc(-c3ccc(N4CCNCC4)nc3)cc3c2C(C)CN3C(C)C)c(=O)[nH]1 (stereo in doubt; 39e1) | 
20 | 1080 nM |  |  | Cc1cc(C)c(CNC(=O)c2cc(-c3ccc(N4CCNCC4)nc3)cc3c2C(C)CN3C(C)C)c(=O)[nH]1 (stereo in doubt; 39e2) | 
21 | 21 nM | 1350 nM | 505 nM | Cc1cc(C)c(CNC(=O)c2cc(-c3ccc(N4CCNCC4)nc3)cc3c2C(C)CN3C2CCCC2)c(=O)[nH]1 (stereo in doubt; 40e1) | 
22 | 378 nM |  |  | Cc1cc(C)c(CNC(=O)c2cc(-c3ccc(N4CCNCC4)nc3)cc3c2C(C)CN3C2CCCC2)c(=O)[nH]1 (stereo in doubt; 40e2) | 
23 | 11 nM | 1980 nM | 578 nM | Cc1cc(C)c(CNC(=O)c2cc(-c3ccc(N4CCNCC4)nc3)cc3c2C(C)CN3C2CCOCC2)c(=O)[nH]1 (stereo in doubt; 41e1) | solubility kinetic at 1 h [4]: 75 µM (≈ 41.8 µg/mL); remaining at 0.5 h, 1 µM [5]: 83%; remaining at 0.5 h, 1 µM [6]: 95%
24 | 2150 nM |  |  | Cc1cc(C)c(CNC(=O)c2cc(-c3ccc(N4CCNCC4)nc3)cc3c2C(C)CN3C2CCOCC2)c(=O)[nH]1 (stereo in doubt; 41e2) | 
25 | 98 nM |  |  | Cc1cc(C)c(CNC(=O)c2cc(-c3cnc(N4CCNCC4)nc3)cc3c2C(C)CN3C2CCOCC2)c(=O)[nH]1 (stereo in doubt; 45e1) | 
26 | 2160 nM |  |  | Cc1cc(C)c(CNC(=O)c2cc(-c3cnc(N4CCNCC4)nc3)cc3c2C(C)CN3C2CCOCC2)c(=O)[nH]1 (stereo in doubt; 45e2) | 
27 |  |  |  | CCN(c1cc(-c2ccc(CN3CCOCC3)cc2)cc(C(=O)NCc2c(C)cc(C)[nH]c2=O)c1C)C1CCOCC1 [TAZEMETOSTAT] | solubility kinetic at 1 h [4]: 28 µM (≈ 16 µg/mL); remaining at 0.5 h, 1 µM [5]: 25%; remaining at 0.5 h, 1 µM [6]: 39%
